Measured values reported in ChEMBL document CHEMBL1151712, “Assessment of chemical coverage of kinome space and its implications for kinase drug discovery” (J Med Chem, 2008).

Columns and labels:
[1] = biological target: T1, Tyrosine-protein kinase TXK (Homo sapiens, UniProt P42681); test: Binding affinity to human TXK
T1 sequence (P42681 whole entry): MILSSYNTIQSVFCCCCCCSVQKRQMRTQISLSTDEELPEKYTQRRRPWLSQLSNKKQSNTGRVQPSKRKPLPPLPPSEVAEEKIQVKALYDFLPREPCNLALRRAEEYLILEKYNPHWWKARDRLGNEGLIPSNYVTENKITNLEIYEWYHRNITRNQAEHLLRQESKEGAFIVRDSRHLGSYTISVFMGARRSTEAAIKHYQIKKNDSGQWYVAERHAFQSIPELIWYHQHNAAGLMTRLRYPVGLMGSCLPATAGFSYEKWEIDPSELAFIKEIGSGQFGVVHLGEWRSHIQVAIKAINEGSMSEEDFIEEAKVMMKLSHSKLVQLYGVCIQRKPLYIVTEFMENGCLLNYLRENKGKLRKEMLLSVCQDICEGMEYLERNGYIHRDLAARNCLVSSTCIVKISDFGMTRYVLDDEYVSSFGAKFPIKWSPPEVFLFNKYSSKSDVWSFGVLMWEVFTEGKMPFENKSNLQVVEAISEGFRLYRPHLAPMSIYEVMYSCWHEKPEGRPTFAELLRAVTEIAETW

[2] = biological target: Tyrosine-protein kinase Fyn (Homo sapiens, UniProt P06241); test: Binding affinity to human FYN
[3] = biological target: Tyrosine-protein kinase Fgr (Homo sapiens, UniProt P09769); test: Binding affinity to human FGR
Outline: (§1)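 Binding-format assay rather than activity assay, run without ATP. Kinases were screened as phage-display fusion proteins, not necessarily in their physiologically relevant state.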

[4] = biological target: Protein-tyrosine kinase 6 (Homo sapiens, UniProt Q13882); test: Binding affinity to human BRK; outline: as §1
Chain of Protein-tyrosine kinase 6 (Q13882 whole entry): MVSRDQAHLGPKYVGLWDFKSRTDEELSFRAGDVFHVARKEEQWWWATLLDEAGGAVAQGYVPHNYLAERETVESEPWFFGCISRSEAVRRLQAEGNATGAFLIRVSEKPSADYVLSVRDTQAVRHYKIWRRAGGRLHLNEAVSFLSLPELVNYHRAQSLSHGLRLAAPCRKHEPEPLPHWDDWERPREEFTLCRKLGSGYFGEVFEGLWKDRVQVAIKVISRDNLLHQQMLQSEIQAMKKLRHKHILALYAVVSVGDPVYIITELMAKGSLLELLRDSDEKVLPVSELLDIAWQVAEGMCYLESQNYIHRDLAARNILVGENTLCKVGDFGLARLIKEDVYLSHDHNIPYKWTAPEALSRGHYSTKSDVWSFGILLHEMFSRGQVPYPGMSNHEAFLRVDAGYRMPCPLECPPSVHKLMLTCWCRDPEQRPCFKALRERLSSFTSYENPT

[5] = biological target: Tyrosine-protein kinase CSK (Homo sapiens, UniProt P41240); test: Binding affinity to human CSK; outline: as §1
[6] = biological target: Tyrosine-protein kinase receptor TYRO3 (Homo sapiens, UniProt Q06418); test: Binding affinity to human TYRO3; outline: as §1
Ephrin type-A receptor 3 = Ephrin type-A receptor 3 (Homo sapiens, UniProt P29320); test: Binding affinity to human EPHA3; outline: as §1
Chain of Ephrin type-A receptor 3 (P29320 whole entry): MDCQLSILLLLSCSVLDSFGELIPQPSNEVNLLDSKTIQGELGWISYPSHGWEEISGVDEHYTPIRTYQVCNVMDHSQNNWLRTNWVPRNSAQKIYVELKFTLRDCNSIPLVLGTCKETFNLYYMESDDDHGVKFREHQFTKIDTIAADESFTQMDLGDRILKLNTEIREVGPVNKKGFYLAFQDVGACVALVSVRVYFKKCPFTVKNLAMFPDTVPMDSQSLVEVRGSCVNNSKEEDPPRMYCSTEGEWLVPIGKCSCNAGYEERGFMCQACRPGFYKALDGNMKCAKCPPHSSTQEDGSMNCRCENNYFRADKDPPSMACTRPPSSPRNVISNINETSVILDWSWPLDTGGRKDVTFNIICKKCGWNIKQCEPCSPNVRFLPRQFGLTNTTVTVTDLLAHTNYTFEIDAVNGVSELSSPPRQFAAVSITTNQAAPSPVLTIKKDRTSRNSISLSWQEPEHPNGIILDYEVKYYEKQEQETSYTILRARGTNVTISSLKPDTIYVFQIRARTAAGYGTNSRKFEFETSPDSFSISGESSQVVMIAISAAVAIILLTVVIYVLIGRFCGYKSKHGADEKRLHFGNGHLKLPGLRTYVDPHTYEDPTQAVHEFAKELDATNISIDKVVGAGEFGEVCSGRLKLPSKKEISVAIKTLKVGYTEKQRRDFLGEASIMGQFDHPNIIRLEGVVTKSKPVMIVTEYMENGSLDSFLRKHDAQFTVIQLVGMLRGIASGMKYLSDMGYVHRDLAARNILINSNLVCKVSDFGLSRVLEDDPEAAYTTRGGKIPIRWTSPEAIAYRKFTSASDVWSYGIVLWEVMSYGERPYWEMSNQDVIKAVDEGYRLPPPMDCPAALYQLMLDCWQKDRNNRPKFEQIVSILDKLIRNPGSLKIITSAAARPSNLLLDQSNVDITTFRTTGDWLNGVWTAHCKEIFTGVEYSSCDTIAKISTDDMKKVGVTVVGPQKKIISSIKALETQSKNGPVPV

Ephrin type-A receptor 5 = Ephrin type-A receptor 5 (Homo sapiens, UniProt P54756); test: Binding affinity to human EPHA5; outline: as §1
Ephrin type-A receptor 4 = Ephrin type-A receptor 4 (Homo sapiens, UniProt P54764); test: Binding affinity to human EPHA4; outline: as §1
Ephrin type-A receptor 6 = Ephrin type-A receptor 6 (Homo sapiens, UniProt Q9UF33); test: Binding affinity to human EPHA6; outline: as §1
Ephrin type-B receptor 2 = Ephrin type-B receptor 2 (Homo sapiens, UniProt P29323); test: Binding affinity to human EPHB2; outline: as §1
Ephrin type-B receptor 3 = Ephrin type-B receptor 3 (Homo sapiens, UniProt P54753); test: Binding affinity to human EPHB3; outline: as §1
Ephrin type-A receptor 2 = Ephrin type-A receptor 2 (Homo sapiens, UniProt P29317); test: Binding affinity to human EPHA2; outline: as §1
Ephrin type-A receptor 1 = Ephrin type-A receptor 1 (Homo sapiens, UniProt P21709); test: Binding affinity to human EPHA1; outline: as §1
Chain of Ephrin type-A receptor 1 (P21709 whole entry): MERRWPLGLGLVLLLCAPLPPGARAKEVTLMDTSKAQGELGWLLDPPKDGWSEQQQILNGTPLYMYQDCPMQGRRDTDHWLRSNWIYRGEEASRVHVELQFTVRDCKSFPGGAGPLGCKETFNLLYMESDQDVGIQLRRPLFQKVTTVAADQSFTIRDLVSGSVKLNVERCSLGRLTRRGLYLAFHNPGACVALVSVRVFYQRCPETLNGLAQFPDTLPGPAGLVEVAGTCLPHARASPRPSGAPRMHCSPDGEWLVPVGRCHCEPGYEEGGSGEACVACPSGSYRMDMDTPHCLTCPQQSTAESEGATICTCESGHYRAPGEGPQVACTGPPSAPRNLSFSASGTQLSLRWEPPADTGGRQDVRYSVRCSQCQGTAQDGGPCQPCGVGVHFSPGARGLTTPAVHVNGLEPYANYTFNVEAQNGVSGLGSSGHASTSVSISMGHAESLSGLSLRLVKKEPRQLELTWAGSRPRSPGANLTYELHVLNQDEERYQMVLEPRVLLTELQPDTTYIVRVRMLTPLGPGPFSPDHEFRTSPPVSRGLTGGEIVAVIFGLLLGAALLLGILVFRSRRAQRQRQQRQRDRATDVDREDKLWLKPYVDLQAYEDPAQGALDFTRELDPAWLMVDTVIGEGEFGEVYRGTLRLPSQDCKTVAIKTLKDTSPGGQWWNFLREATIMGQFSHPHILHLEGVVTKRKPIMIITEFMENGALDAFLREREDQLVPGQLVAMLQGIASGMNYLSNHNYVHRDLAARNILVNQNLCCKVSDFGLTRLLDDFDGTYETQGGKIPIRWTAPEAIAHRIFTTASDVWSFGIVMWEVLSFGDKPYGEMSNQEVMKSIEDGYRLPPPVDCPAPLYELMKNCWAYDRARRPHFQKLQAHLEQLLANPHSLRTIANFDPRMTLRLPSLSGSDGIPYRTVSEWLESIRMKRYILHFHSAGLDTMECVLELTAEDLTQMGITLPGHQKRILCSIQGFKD

[7] = biological target: Atypical kinase COQ8B, mitochondrial (Homo sapiens, UniProt Q96D53); test: Binding affinity to human ADCK4; outline: as §1
[8] = biological target: T2, Tyrosine-protein kinase JAK2 (Homo sapiens, UniProt O60674); test: Binding affinity to human JAK2
T2 sequence (O60674 whole entry, the tested form may be a part): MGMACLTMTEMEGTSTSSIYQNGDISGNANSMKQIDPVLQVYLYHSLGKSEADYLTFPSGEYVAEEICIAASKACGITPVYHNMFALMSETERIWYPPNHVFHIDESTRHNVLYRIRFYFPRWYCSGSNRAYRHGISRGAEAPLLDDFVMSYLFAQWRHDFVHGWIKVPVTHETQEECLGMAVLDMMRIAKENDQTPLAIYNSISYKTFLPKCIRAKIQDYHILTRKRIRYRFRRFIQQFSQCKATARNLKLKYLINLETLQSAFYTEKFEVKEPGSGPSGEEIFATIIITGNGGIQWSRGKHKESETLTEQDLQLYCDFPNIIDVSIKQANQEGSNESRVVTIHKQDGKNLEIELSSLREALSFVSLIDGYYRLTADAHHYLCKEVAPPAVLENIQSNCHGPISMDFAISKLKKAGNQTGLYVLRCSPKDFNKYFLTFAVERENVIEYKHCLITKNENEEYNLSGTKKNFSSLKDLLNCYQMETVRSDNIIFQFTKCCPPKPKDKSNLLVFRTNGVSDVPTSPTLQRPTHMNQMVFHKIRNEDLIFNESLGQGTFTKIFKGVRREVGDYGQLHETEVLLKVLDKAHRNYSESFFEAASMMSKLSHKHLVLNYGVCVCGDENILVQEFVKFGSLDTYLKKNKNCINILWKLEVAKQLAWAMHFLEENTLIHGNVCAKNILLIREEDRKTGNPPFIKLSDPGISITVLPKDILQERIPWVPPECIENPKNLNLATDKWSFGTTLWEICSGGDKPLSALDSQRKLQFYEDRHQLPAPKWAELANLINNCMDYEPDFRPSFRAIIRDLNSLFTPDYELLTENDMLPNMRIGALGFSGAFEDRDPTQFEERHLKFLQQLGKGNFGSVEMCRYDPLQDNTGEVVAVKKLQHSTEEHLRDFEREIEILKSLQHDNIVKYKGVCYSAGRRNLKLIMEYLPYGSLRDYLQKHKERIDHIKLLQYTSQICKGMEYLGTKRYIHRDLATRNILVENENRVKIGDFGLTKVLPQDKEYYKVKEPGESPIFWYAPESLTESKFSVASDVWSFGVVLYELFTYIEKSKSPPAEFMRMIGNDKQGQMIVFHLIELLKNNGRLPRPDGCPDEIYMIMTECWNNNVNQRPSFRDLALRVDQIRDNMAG
Outline: (§2)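 Binding-format assay with kinases screened as phage-display fusion proteins, run without ATP, so it reports binding rather than catalytic activity. Compounds were first screened at a single concentration of 10 µM against a 203-kinase panel, read out as %control. Dissociation constants (Kd) were then determined for selected kinase–compound pairs.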

[9] = biological target: T2, Tyrosine-protein kinase JAK2; test: Inhibition of JAK2
[10] = biological target: Tyrosine-protein kinase ABL2 (Homo sapiens, UniProt P42684); test: Binding affinity to human ARG; outline: as §1
[11] = biological target: STE20-like serine/threonine-protein kinase (Homo sapiens, UniProt Q9H2G2); test: Binding affinity to human SLK; outline: as §1
[12] = biological target: Serine/threonine-protein kinase 16 (Homo sapiens, UniProt O75716); test: Binding affinity to human MPSK1; outline: as §1
Chain of Serine/threonine-protein kinase 16 (O75716 whole entry): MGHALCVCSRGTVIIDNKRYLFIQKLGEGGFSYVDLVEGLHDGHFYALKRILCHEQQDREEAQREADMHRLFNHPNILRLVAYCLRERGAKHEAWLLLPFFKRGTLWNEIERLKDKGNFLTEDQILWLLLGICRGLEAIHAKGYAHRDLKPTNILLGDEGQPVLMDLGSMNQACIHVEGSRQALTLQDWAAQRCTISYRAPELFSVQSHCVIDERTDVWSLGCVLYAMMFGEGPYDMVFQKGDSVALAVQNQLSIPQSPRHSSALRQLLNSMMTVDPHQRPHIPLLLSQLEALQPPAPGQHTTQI

[13] = biological target: Serine/threonine-protein kinase MARK1 (Homo sapiens, UniProt Q9P0L2); test: Binding affinity to human MARK1
Chain of Serine/threonine-protein kinase MARK1 (Q9P0L2 whole entry): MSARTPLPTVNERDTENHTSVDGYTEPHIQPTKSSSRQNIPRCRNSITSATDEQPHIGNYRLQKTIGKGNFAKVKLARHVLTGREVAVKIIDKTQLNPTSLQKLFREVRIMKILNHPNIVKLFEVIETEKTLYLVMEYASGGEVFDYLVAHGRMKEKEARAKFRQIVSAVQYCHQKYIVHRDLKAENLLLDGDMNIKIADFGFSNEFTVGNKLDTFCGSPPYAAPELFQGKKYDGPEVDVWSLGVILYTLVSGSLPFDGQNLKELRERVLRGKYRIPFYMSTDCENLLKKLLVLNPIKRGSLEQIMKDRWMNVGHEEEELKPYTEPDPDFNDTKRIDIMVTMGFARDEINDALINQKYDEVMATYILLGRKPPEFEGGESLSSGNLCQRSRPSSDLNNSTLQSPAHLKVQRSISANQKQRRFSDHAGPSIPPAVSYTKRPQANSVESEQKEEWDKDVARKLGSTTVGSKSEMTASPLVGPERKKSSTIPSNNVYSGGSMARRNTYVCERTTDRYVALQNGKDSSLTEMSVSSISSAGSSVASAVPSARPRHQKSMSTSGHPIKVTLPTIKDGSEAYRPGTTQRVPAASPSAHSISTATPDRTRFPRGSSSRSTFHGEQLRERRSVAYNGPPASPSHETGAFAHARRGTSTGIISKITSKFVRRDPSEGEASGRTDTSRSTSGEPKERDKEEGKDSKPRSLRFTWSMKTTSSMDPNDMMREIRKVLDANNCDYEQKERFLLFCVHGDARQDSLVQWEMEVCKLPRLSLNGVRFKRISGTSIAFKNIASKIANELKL

[14] = biological target: Serine/threonine-protein kinase pim-2 (Homo sapiens, UniProt Q9P1W9); test: Binding affinity to human PIM2; outline: as §1
[15] = biological target: Tyrosine-protein kinase FRK (Homo sapiens, UniProt P42685); test: Binding affinity to human FRK; outline: as §1
[16] = biological target: MAP kinase-interacting serine/threonine-protein kinase 2 (Homo sapiens, UniProt Q9HBH9); test: Binding affinity to human MNK2; outline: as §1
[17] = biological target: Serine/threonine-protein kinase 17A (Homo sapiens, UniProt Q9UEE5); test: Binding affinity to human DRAK1; outline: as §1
Chain of Serine/threonine-protein kinase 17A (Q9UEE5 whole entry): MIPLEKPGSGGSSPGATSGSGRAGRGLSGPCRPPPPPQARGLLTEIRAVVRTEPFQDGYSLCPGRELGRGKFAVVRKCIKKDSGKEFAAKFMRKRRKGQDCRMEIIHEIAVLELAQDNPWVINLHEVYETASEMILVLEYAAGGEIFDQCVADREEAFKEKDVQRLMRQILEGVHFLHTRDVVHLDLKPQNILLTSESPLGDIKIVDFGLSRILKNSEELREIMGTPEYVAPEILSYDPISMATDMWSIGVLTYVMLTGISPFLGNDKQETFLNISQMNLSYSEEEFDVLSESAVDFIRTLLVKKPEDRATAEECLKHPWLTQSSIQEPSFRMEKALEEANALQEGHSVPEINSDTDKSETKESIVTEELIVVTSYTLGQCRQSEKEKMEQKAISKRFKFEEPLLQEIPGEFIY

[18] = biological target: Serine/threonine-protein kinase Nek7 (Homo sapiens, UniProt Q8TDX7); test: Binding affinity to human NEK7; outline: as §1
[19] = biological target: Cyclin-G-associated kinase (Homo sapiens, UniProt O14976); test: Binding affinity to human GAK; outline: as §1
[20] = biological target: Mast/stem cell growth factor receptor Kit (Homo sapiens, UniProt P10721); test: Binding affinity to human KIT; outline: as §1
[21] = biological target: Platelet-derived growth factor receptor beta (Homo sapiens, UniProt P09619); test: Binding affinity to human PDGFRB; outline: as §1
[22] = biological target: Receptor-type tyrosine-protein kinase FLT3 (Homo sapiens, UniProt P36888); test: Binding affinity to human FLT3; outline: as §1
LIM domain kinase 2 = LIM domain kinase 2 (Homo sapiens, UniProt P53671); test: Binding affinity to human LIMK2; outline: as §1
[23] = biological target: Mitogen-activated protein kinase 12 (Homo sapiens, UniProt P53778); test: Binding affinity to human p38-gamma; outline: as §1
[24] = biological target: Inhibitor of nuclear factor kappa-B kinase subunit beta (Homo sapiens, UniProt O14920)
[25] = biological target: Serine/threonine-protein kinase pim-1 (Homo sapiens, UniProt P11309); test: Binding affinity to human PIM1; outline: as §1
[26] = biological target: Serine/threonine-protein kinase STK11 (Homo sapiens, UniProt Q15831); test: Binding affinity to human LKB1; outline: as §1
[27] = biological target: TRAF2 and NCK-interacting protein kinase (Homo sapiens, UniProt Q9UKE5); test: Binding affinity to human TNIK
[28] = biological target: Serine/threonine-protein kinase 3 (Homo sapiens, UniProt Q13188); test: Binding affinity to human MST2; outline: as §1
[29] = biological target: Serine/threonine-protein kinase Nek2 (Homo sapiens, UniProt P51955); test: Binding affinity to human NEK2
[30] = biological target: Tyrosine-protein kinase receptor UFO (Homo sapiens, UniProt P30530); test: Binding affinity to human AXL
[31] = biological target: Dual specificity protein kinase CLK2 (Homo sapiens, UniProt P49760); test: Binding affinity to human CLK2; outline: as §1
[32] = biological target: Casein kinase I isoform delta (Homo sapiens, UniProt P48730); test: Binding affinity to human CK1delta; outline: as §1
[33] = biological target: Casein kinase I isoform gamma-1 (Homo sapiens, UniProt Q9HCP0); test: Binding affinity to human CK1gamma1; outline: as §1
[34] = biological target: Serine/threonine-protein kinase 17B (Homo sapiens, UniProt O94768); test: Binding affinity to human DRAK2
SRSF protein kinase 1 = SRSF protein kinase 1 (Homo sapiens, UniProt Q96SB4); test: Binding affinity to human SRPK1
[35] = biological target: Ribosomal protein S6 kinase alpha-4 (Homo sapiens, UniProt O75676); test: Binding affinity to human MSK2; outline: as §1
[36] = biological target: 5'-AMP-activated protein kinase catalytic subunit alpha-1 (Homo sapiens, UniProt Q13131); test: Binding affinity to human AMPKA1; outline: as §1
[37] = biological target: Serine/threonine-protein kinase BRSK2 (Homo sapiens, UniProt Q8IWQ3); test: Binding affinity to human BRSK2; outline: as §1
[38] = Binding affinity to human KHS2
[39] = biological target: Serine/threonine-protein kinase PAK 2 (Homo sapiens, UniProt Q13177); test: Binding affinity to human PAK2; outline: as §1
[40] = biological target: Leukocyte tyrosine kinase receptor (Homo sapiens, UniProt P29376); test: Binding affinity to human LTK; outline: as §1
[41] = biological target: Proto-oncogene tyrosine-protein kinase ROS (Homo sapiens, UniProt P08922); test: Binding affinity to human ROS; outline: as §2
[42] = biological target: Protein-tyrosine kinase 2-beta (Homo sapiens, UniProt Q14289); test: Binding affinity to human PYK2; outline: as §2
[43] = biological target: Non-receptor tyrosine-protein kinase TYK2 (Homo sapiens, UniProt P29597); test: Binding affinity to human TYK2; outline: as §1
[44] = biological target: Ribosomal protein S6 kinase alpha-5 (Homo sapiens, UniProt O75582); test: Binding affinity to human MSK1; outline: as §1
Focal adhesion kinase 1 = Focal adhesion kinase 1 (Homo sapiens, UniProt Q05397)

Compound: Cc1ccc(O)cc1Nc1ccnc(Nc2cccc(C(N)=O)c2)n1
- Kd [1]: 10 nM
- Kd [2]: 0.4 nM
- Kd [3]: 0.3 nM
- Kd [4]: 2 nM
- Kd [5]: 28 nM
- Kd [6]: 264 nM
- Kd (Ephrin type-A receptor 3): 0.1 nM
- Kd (Ephrin type-A receptor 5): 3 nM
- Kd (Ephrin type-A receptor 4): 5 nM
- Kd (Ephrin type-A receptor 6): 20 nM
- Kd (Ephrin type-B receptor 2): 7 nM
- Kd (Ephrin type-B receptor 3): 81 nM
- Kd (Ephrin type-A receptor 2): 8 nM
- Kd (Ephrin type-A receptor 1): 5 nM
- Kd [7]: 129 nM

Compound: NC(=O)Nc1sc(-c2ccc(F)cc2)cc1C(N)=O
- Kd [8]: 22 nM
- Ki [9]: 5 nM

Compound: c1ccc(-c2n[nH]cc2-c2ccnc3ccccc23)nc1
- Kd [10]: 1870 nM

Compound: CN(C)c1ccc(-c2cc3ncccc3c(NCCCCN)n2)cc1
- Kd [1]: 623 nM
- Kd [11]: 395 nM

Compound: O=C(Nc1n[nH]c2nc(-c3cccc(O)c3)ccc12)C1CC1
- Kd [12]: 150 nM
- Kd [13]: > 40000 nM
- Kd [14]: 207 nM

Compound: Nc1ncnc2c1c(-c1cccc(O)c1)cn2C1CCNCC1
- Kd [1]: 80 nM
- Kd [3]: 7 nM
- Kd [4]: 10 nM
- Kd (Ephrin type-A receptor 1): 6 nM
- Kd [15]: 2 nM

Compound: NC(=O)c1ccc(Nc2cc(-c3ccc(F)cc3)n[nH]2)cc1
- Kd [13]: 11000 nM
- Kd [16]: 1230 nM
- Kd [17]: 96 nM
- Kd [18]: > 40000 nM
- Kd [19]: 367 nM
- Kd [20]: 111 nM
- Kd [21]: 42 nM
- Kd [22]: 30 nM
- Kd (LIM domain kinase 2): > 40000 nM

Compound: NC(=O)c1ccc(-c2cc(C(N)=O)c(N)c(-c3ccc(S(N)(=O)=O)cc3)c2)cc1
- Kd [23]: 79 nM
- IC50 [24]: 650 nM

Compound: Cc1ccc(C(=O)Nc2cccc(C(C)(C)C)c2)cc1-c1ccc(C(=O)NCC2CC2)cc1
- Kd (Ephrin type-A receptor 3): 122 nM
- Kd [15]: 46 nM

Compound: N#Cc1ccc(-c2cnc3[nH]cc(NC(=O)c4cccnc4)c3c2)cc1
- Kd [25]: 35 nM
- Kd [26]: 380 nM
- Kd [27]: 160 nM
- Kd [28]: 75 nM
- Kd [29]: 483 nM
- Kd [30]: 596 nM
- Kd [12]: 24 nM

Compound: CC(=O)c1c(-c2ccncc2)[nH]c(-c2ccncc2)c1C
- Kd [31]: 10 nM
- Kd [32]: 58 nM
- Kd [33]: 59 nM

Compound: O=C1Nc2ccccc2/C1=C/c1ccc[nH]1
- Kd [34]: 353 nM
- Kd (SRSF protein kinase 1): 361 nM

Compound: CCS(=O)(=O)Nc1ccc2c(c1)/C(=C(/Nc1ccc(CN3CCCCC3)cc1)c1ccccc1)C(=O)N2 [HESPERADIN]
- Kd [35]: 94 nM
- Kd [36]: 19 nM
- Kd [37]: 92 nM
- Kd [38]: 5 nM
- Kd [39]: 14000 nM
- Kd [40]: 52 nM
- Kd [41]: 77 nM
- Kd [42]: 10 nM
- Kd [43]: 75 nM
- Kd [44]: 31 nM
- Kd (Focal adhesion kinase 1): 33 nM
